{"data": "Experimental data gathered from unrelated publications", "tested at": "1 µM", "KIT autoinhibited": "Mast/stem cell growth factor receptor Kit, autoinhibited (KIT, Homo sapiens, UniProt P10721)", "KIT D816H": "Mast/stem cell growth factor receptor Kit (KIT, Homo sapiens, UniProt P10721, D816H)", "KIT V559D": "Mast/stem cell growth factor receptor Kit (KIT, Homo sapiens, UniProt P10721, V559D)", "KIT L576P": "Mast/stem cell growth factor receptor Kit (KIT, Homo sapiens, UniProt P10721, L576P)", "KIT A829P": "Mast/stem cell growth factor receptor Kit (KIT, Homo sapiens, UniProt P10721, A829P)", "KIT V559D/V654A": "Mast/stem cell growth factor receptor Kit (KIT, Homo sapiens, UniProt P10721, V559D/V654A)", "note": "Compare with care: the assays were run in different laboratories."}
{"target": "KIT autoinhibited", "test": "binding", "remaining binding": "87%", "SMILES": "C[C@@H]1CCN(c2nccc(-c3cnn4ncccc34)n2)C1"}
{"target": "KIT D816H", "test": "binding, competition with immobilised ligand", "remaining binding": "100%", "SMILES": "CNC(=O)[C@@H]1CC[C@@H](n2c(-c3ccc4cnccc4c3)nc3ccc(C(=O)NCc4cccc(C(N)=O)c4)cc32)C1"}
{"target": "KIT D816H", "test": "cell-free assay, competition with immobilised ligand", "remaining binding": "84.3%", "SMILES": "CC1=C(C#N)[C@@H](c2ccc3[nH]nc(C)c3c2)C(C#N)=C(c2ccc(Cl)cc2)N1"}
{"target": "KIT V559D", "test": "binding, competition with immobilised ligand", "remaining binding": "98%", "SMILES": "COc1cnc(Nc2cccc(S(N)(=O)=O)c2)nc1N1CCN(c2ccccc2)C(=O)C1"}
{"target": "KIT L576P", "test": "cell-free assay, competition with immobilised ligand", "remaining binding": "95%", "SMILES": "Cc1c(NC(=O)c2cc(C(N)=O)nc3cc(F)ccc23)c(C(F)(F)F)nn1Cc1ccc(C(C)(C)C)cc1"}
{"target": "Mast/stem cell growth factor receptor Kit (KIT, Homo sapiens, UniProt P10721, T670I/V559D)", "test": "binding", "remaining binding": "100%", "SMILES": "CN(CCCC(F)(F)F)c1nccc(-c2cnn3ncccc23)n1"}
{"target": "Mast/stem cell growth factor receptor Kit (KIT, Homo sapiens, UniProt P10721)", "test": "cell-free assay, competition with immobilised ligand", "remaining binding": "89%", "SMILES": "NS(=O)(=O)c1cc(NC(=O)Cc2ccccc2)ccc1Oc1cccc(Cl)c1"}
{"target": "KIT A829P", "test": "binding", "remaining binding": "54%", "SMILES": "CN(C)c1nccc(-c2cnc3ncccn23)n1"}
{"target": "KIT L576P", "test": "binding, competition with immobilised ligand", "remaining binding": "100%", "SMILES": "O=C(Nc1c[nH]nc1C(=O)NC1CCNCC1)c1cc(F)cc(F)c1"}
{"target": "KIT V559D", "test": "binding, competition with immobilised ligand", "remaining binding": "0.05%", "SMILES": "O=C(c1ccc(Nc2ncc(Cl)c(-c3ccc(Cl)s3)n2)cc1)N1CCC(N2CCCC2)CC1"}
{"target": "KIT V559D/V654A", "test": "binding", "remaining binding": "100%", "SMILES": "CN(C)c1nccc(-c2cnn3ncccc23)n1"}
{"target": "KIT L576P", "test": "binding, competition with immobilised ligand", "remaining binding": "8.6%", "SMILES": "O=C(c1ccc(Nc2nccc(-c3cc4ccccc4s3)n2)cc1)N1CCC(N2CCCC2)CC1"}
{"target": "KIT V559D", "test": "cell-free assay, competition with immobilised ligand", "remaining binding": "93%", "SMILES": "C[C@@H](c1cccc(C#N)c1)n1cc(Cl)cc(C(N)=O)c1=N"}
{"target": "KIT A829P", "test": "binding", "remaining binding": "100%", "SMILES": "N[C@@H]1CCN(c2nccc(-c3cnn4ncccc34)n2)C1"}
{"target": "KIT L576P", "test": "binding, competition with immobilised ligand", "remaining binding": "2.9%", "SMILES": "CCN1CCN(Cc2ccc(C(=O)Nc3ccc(C)c(Oc4ccc5c(c4)CC(=O)N5)c3)cc2C(F)(F)F)CC1"}
{"target": "KIT V559D", "test": "binding, competition with immobilised ligand", "remaining binding": "78%", "SMILES": "C=CC(=O)N1CCC(C(=O)NCC(=O)N2CCN(c3nc(-c4cnc(N)nc4C(F)F)nc(N4CCOCC4)n3)CC2)CC1"}
{"target": "KIT A829P", "test": "cell-free assay, competition with immobilised ligand", "remaining binding": "100%", "SMILES": "O=C(O)c1cc(-c2ccc(C3CCNCC3)cc2)c2ccc(-c3ccc(C(F)(F)F)cc3)cc2c1"}
{"target": "KIT V559D/V654A", "test": "binding", "remaining binding": "100%", "SMILES": "Cc1cnn2ncc(-c3ccnc(N(C)C)n3)c2c1"}
{"target": "KIT A829P", "test": "cell-free assay, competition with immobilised ligand", "remaining binding": "100%", "SMILES": "CC(=O)N1CCC(c2ccc(C(=O)NC(=N)N)cc2C(F)(F)F)CC1"}
{"target": "KIT A829P", "test": "binding", "remaining binding": "85%", "SMILES": "COc1ccnn2ncc(-c3ccnc(N(C)C)n3)c12"}
{"target": "KIT autoinhibited", "test": "binding, competition with immobilised ligand", "remaining binding": "31%", "SMILES": "O=C(NCCCN1CCOCC1)c1ccc(Nc2ncc(Cl)c(-c3ccc(Cl)s3)n2)cc1"}
